Measurements pooled from the literature.
Compare with care: the assays were run in different laboratories.
Target: Serine/threonine-protein kinase SIK3 (SIK3, Homo sapiens, UniProt Q9Y2K2)

SMILES	assay	setting	remaining binding [%]
N[C@H]1CCN(c2nccc(-c3cnn4ncccc34)n2)C1	binding	1 µM	100
Cc1cc(C)c(-n2ccn3nc(-c4cccnc4)cc23)cc1NC(=O)c1cc(C#N)cc(S(F)(F)(F)(F)F)c1	cell-free assay, competition with immobilised ligand	0.1 µM	75.3
Cc1cnc(Nc2ccc(C(=O)N3CCC(N4CCCC4)CC3)cc2)nc1-c1cc2ccccc2s1	binding, competition with immobilised ligand	1 µM	61
O=C(NCC1CCOCC1)c1n[nH]cc1NC(=O)c1c(F)cccc1F	binding, competition with immobilised ligand	1 µM	88
O=C(Nc1ccc(Oc2ccc(F)cc2)cc1)N1CCc2ncccc2[C@H]1c1ccc(F)cc1	cell-free assay, competition with immobilised ligand	1 µM	100
CN(C)c1nccc(-c2cnn3ncccc23)n1	binding	1 µM	99
CN(C)CC#Cc1ccc(OCCCc2sc(N3CCc4cccc(C(=O)Nc5nc6ccccc6s5)c4C3)nc2C(=O)O)c(F)c1	cell-free assay, competition with immobilised ligand	1 µM	77
O=C(c1ccc(Nc2nccc(-c3cc4ccccc4s3)n2)cc1)N1CCC(N2CCCC2)CC1	binding, competition with immobilised ligand	1 µM	65
c1cnn2ncc(-c3ccnc(N4CCC45COC5)n3)c2c1	binding	1 µM	70
CNC(=O)[C@@H]1CC[C@@H](n2c(-c3ccc4cnccc4c3)nc3ccc(C(=O)NCc4cccc(C(N)=O)c4)cc32)C1	binding, competition with immobilised ligand	1 µM	88
NS(=O)(=O)c1cc(NC(=O)Cc2ccccc2)ccc1Oc1cccc(Cl)c1	cell-free assay, competition with immobilised ligand	1 µM	87
CN(C)c1ncc(F)c(-c2cnn3ncccc23)n1	binding	1 µM	87
Nc1ncc2c(n1)-c1c([nH]c3ccc(C#CC4CC4)cc13)CCCC2	binding, competition with immobilised ligand	1 µM	100
CN(C)C(=O)Cn1cc(-c2nc(C3(c4ccc(-c5cnc(N)nc5)cc4)CC3)no2)cn1	cell-free assay, competition with immobilised ligand	1 µM	100
COc1cnc(Nc2cccc(S(N)(=O)=O)c2)nc1N1CCN(c2ccccc2)C(=O)C1	binding, competition with immobilised ligand	1 µM	90
F[C@@H]1CCN(c2nccc(-c3cnn4ncccc34)n2)C1	binding	1 µM	74
CC(=O)Nc1c(C(C)=O)c(=O)n(C)c2nc(-c3ccc(Cl)cc3Cl)c(-c3ccc(Cl)cc3)cc12	cell-free assay, competition with immobilised ligand	1 µM	100
O=C(NCCCN1CCOCC1)c1ccc(Nc2nccc(-c3cc4ccccc4s3)n2)cc1	binding, competition with immobilised ligand	1 µM	95
C[C@@H]1CCN(c2nccc(-c3cnn4ncccc34)n2)C1	binding	1 µM	31
FC(F)(F)Oc1cccc(-c2cnc3ccc(-c4ccncc4)nn23)c1	cell-free assay, competition with immobilised ligand	5 µM	66
